The list is not random: actives were taken first. Their share in the collection is about 3%.
Wnt bcat act = Wnt/beta-catenin pathway activators, primary screen, cell-based, plate reader, single point; Wnt/beta-catenin reporter cell assay, activator; activation, % at 9.35 µM; actives 1.2% (n = 300,000); AID 743398, 2014; in the data active = activation above about 30%, passing the limit was not always enough; inconclusive = no clear call, values can overlap the other calls
MITF TRPM1 HTS = activators of MITF-driven TRPM1 promoter reporter, primary screen, cell-based, SK-MEL-5, luciferase, single point | SK-MEL-5 TRPM1-promoter luciferase, 24 h; % of positive control, neutral wells = 0 | activation, % at 12.5 µM | actives 0.75% (n = 300,000);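 active = mean activation of at least 80% with every replicate also reaching 80%; inconclusive = mean reaches 80% but some replicate falls short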
CASP6 VEID inh = human caspase-6 inhibitors, primary screen, biochemical, VEID-R110 fluorescence, single point, set 2 | inhibition, % at 12.5 µM | actives 0.53% (n = 350,000) | purified caspase-6, Z-VEID-R110 cleavage fluorescence | P55212 | AID 686996, 2013;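 active = mean inhibition across replicates at least about 35%, with every replicate also reaching that limit, limit read from the data; inconclusive = only one of the two criteria met; inactive = neither criterion met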
esBAF inh = Bmi1 luciferase reporter increase in mESCs, primary screen, esBAF inhibitor project, mouse ES cells, Bmi1 luciferase knock-in, single point | 24 h; 100% = twice the neutral-well signal | reporter increase, % at 12.5 µM | actives 2% (n = 350,000); in the data active = activation above about 40%; inconclusive = no clear call, values can overlap the other calls;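 note: a rise in the Bmi1 reporter signal indicates esBAF inhibition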
XiGFP reactiv = activators of inactive X chromosome reactivation, primary screen, imaging, XiGFP fibroblasts, GFP high-content imaging, set 2; XiGFP mouse fibroblasts, % GFP-positive cells imaging, 3 d; cells co-treated with 5-aza-dC sensitizer; scaled so ellipticine positive control = 100%; activation, % at 7.58 µM; actives 0.055% (n = 360,000); AID 743238, 2013;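 active = mean normalized replicate activation at least 10% and every replicate at or above 10%; inconclusive = only one of the two criteria met; inactive = mean below 10% and not all replicates reach 10%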
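System: SV40-immortalized XiGFP fibroblast cells, line 68-5-11 / Incubation: 3-day compound exposure, then 15 min fixation at room temperature / Compound: single concentration per compound, delivered by pin transfer / Buffer or medium: DMEM plus 5-aza-dC sensitizer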
NSD2 inh = NSD2 histone methyltransferase inhibitors, primary screen, biochemical, AlphaScreen, single concentration, set 2. Histone-lysine N-methyltransferase NSD2 (Homo sapiens), O96028. NSD2 peptide methylation, 120 min. inhibition, % at 12.5 µM. actives 0.54% (n = 310,000); in the data active = inhibition above about 50%
Hits are given with their value; 0 = inactive; ? = inconclusive; - = not tested or not shown.

SMILES	Wnt bcat act	MITF TRPM1 HTS	CASP6 VEID inh	esBAF inh	XiGFP reactiv	NSD2 inh
CC(C(=O)N(C)C1CCS(=O)(=O)C1)N1C(=O)/C(=C/c2ccco2)SC1=S (configuration not stated)	0	0	45.1	0	0	0
Cc1cc(C)c2c(N)c(C(=O)N/N=C/c3ccccc3)sc2n1	46.9	-	0	45.8	0	0
CN(C)C(=O)c1cccc(-c2ccc3c(c2)[C@@H]2[C@@H](CCN2C(=O)c2cccnc2)[C@@H](CO)N3)c1	-	-	-	0	0	-
O=C(c1ccco1)N1CCN(Cc2c(F)cccc2Cl)CC1	0	-	0	45.0	0	0
Cc1ccc(C(=O)Cn2nnc3ccccc32)cc1C	47	110	-	0	-	0
Cc1cccc(/C=C/c2ccccc2)n1	46	-	0	51	0	-
NC(=NC(=O)c1cccc(C(F)(F)F)c1)c1ccc(C(F)(F)F)cn1	0	0	0	0	22	0
CCS(=O)(=O)n1nc(-c2ccccc2)cc1N	0	-	0	0	0	-
O=C(NCCc1ccccc1)c1cc(-c2ccco2)on1	141.3	0	0	0	-	0
CSc1ccc(CNc2ccc(Cl)cc2)cc1	0	101	0	0	-	-
O=C(Nc1ccc(F)c(Cl)c1)c1cc(-c2ccco2)on1	37.5	0	0	0	0	0
CCCSc1nsc(NC(=O)c2cccnc2OCC)n1	0	0	0	-	0	0
C#Cc1ccc(CN2CCC(C(=O)Nc3ccc(Oc4ccccc4)nc3)CC2)cc1	0	0	0	0	0	0
COc1cccc2c1-c1c(O)cccc1C2=O	0	0	0	0	0	0
COc1ccccc1-c1cc(C(=O)N2CCOCC2)no1	0	105	0	?	0	0
C[C@@H]1CCCCO[C@@H](CN(C)C(=O)Cc2ccccc2)[C@H](C)CN([C@H](C)CO)C(=O)c2cc(NC(=O)CCC(F)(F)F)ccc2O1	-	-	-	0	0	-
CC(C)OC(=O)CSc1nnc(C2CCCCC2)n1N	41.5	-	0	-	0	0
CCN(C(=O)C1=COCCO1)c1nc2c(C)cccc2s1	0	0	0	48.0	0	0
CC1(C(=O)NS(=O)(=O)c2ccc(C#N)cc2)CCN1C(=O)c1cccc(F)c1 (configuration not stated)	49.1	-	0	0	0	-
COCC(=O)N1C[C@@H]2[C@H](c3ccccc31)[C@H](CO)N2C(=O)C1CCCC1	-	-	0	0	0	-
CO[C@@H]1CN(C)C(=O)c2cc(NC(=O)Nc3ccccc3)ccc2OC[C@@H](C)N(CC2CC2)C[C@H]1C	-	-	-	0	0	-
CC(=O)c1cnc2cc(-c3cccc(Br)c3)nn2c1C	0	0	0	50.2	0	0
CC(C)Oc1ccc(CNC(=O)Oc2ccccc2)cc1	0	91.5	0	0	0	0
CCCc1ccc2oc(C(=O)N3CCC(COC)C3)c(C)c2c1 (configuration not stated)	0	103	0	54	0	0
CCCCn1nnnc1-c1nc2ccccc2[nH]c1=O	0	-	0	-	0	-
SMILES	Wnt bcat act	MITF TRPM1 HTS	CASP6 VEID inh	esBAF inh	XiGFP reactiv	NSD2 inh
O=C(OCc1cccc(F)c1)c1ccc2c(c1)-c1ccccc1C2=O	0	0	-	0	-	0
O=C(Oc1ccc(-c2cnc3ccccc3n2)cc1)c1ccco1	69	?	-	0	-	0
COc1ccccc1NC(=O)N[C@@H]1CC[C@H](CC(=O)N[C@@H](C)c2ccccc2)O[C@@H]1CO	-	-	0	0	0	-
Cc1cc(=O)oc2cc(NC(=O)c3ccccc3OC(F)F)ccc12	0	0	0	52.6	0	0
COc1ccc(C(O)c2nc(-c3ccc(N(C)C)cc3)cs2)cc1 (configuration not stated)	0	-	0	?	0	0
O=C(c1cc(-c2ccc(Cl)c(Cl)c2)on1)N1CCCCC1	-	103.5	-	56.1	-	0
Cc1ccc(C(=O)Cn2nnc3ccccc32)cc1	-	0	-	63	-	0
CN(C)c1ccc(-c2[nH][nH]c(=O)c2NC(=O)c2ccc3ccccc3n2)cc1	0	-	0	0	0	-
CC(C)(C)S(=O)(=O)c1cnc(-c2ccc(Cl)cc2)nc1N	39.1	?	0	-	0	0
FC(F)(F)c1ccccc1Cc1c(-c2cccc(Cl)c2)nc2ccc(Cl)cn12	0	-	0	56	-	-
COC(=O)[C@@H]1[C@@H](CO)[C@@H]2Cn3c(ccc(C4=CCCC4)c3=O)[C@@H]2N1C(=O)C1CCCC1	-	-	0	0	0	-
NNS(=O)(=O)c1ccc2c(c1)Cc1cc(S(=O)(=O)NN)ccc1-2	0	0	48.3	0	0	0
CC(=O)c1cccc(NC(=O)Nc2ccc3c(c2)OCO3)c1	0	119.5	0	52.1	0	0
CCc1nnc(NC(=O)c2ccc3ncsc3c2)s1	34.4	0	0	0	0	0
c1ccc(-c2nnc(-c3ccco3)o2)cc1	-	-	-	0	-	-
Cc1ccc2[nH]c(-c3cccc(N)c3)cc2c1	82	0	-	0	-	0
Cc1ccc(NC(=O)C2CCN(S(=O)(=O)c3ccc(Cl)c(C(F)(F)F)c3)CC2)nc1	0	0	0	0	0	0
COc1ccc(NC(=O)N(C)C[C@H]2Oc3ncc(-c4cccnc4)cc3C(=O)N([C@H](C)CO)C[C@@H]2C)cc1	-	-	0	0	0	-
COc1ccccc1C(=O)OCCc1ccccc1	0	141	0	78	0	0
O=[N+]([O-])c1ccc(NN=Cc2cccc(O)c2)nc1	0	0	0	0	0	0
COc1cccc2cc(C(=O)OCC(=O)N3CC(C)OC(C)C3)c(=O)oc12 (configuration not stated)	0	0	0	64	0	0
CC(=O)c1ccc(NC(=O)c2ccc3snnc3c2)cc1	0	84.8	0	62.9	0	0
